Columns and labels:
Format in all cases: functional
IGROV-1 = test: Growth inhibition of human IGROV-1 cells assessed as cell growth at 1 uM incubated for 48 hrs by sulforhodamine B assay relative to control; settings: read-out: Activity
TK-10 = test: Growth inhibition of human TK-10 cells incubated for 48 hrs by sulforhodamine B assay; settings: for CC50: read-out: LC50 (the source's name)
Method in brief: (§1)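 NCI DTP 60-line human tumour panel. Dose-response curves were run only for ligands active in the initial 10 µM screen. GI50 (concentration giving 50% of maximal inhibition of proliferation) and TGI (concentration giving total growth inhibition) were derived from these curves.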

NCI-H23 [1] = test: Growth inhibition of human NCI-H23 cells assessed as cell growth at 0.1 uM incubated for 48 hrs by sulforhodamine B assay relative to control; settings: read-out: Activity
NCI-H23 [2] = test: Growth inhibition of human NCI-H23 cells assessed as cell growth at 0.01 uM incubated for 48 hrs by sulforhodamine B assay relative to control; settings: read-out: Activity
BT-549 [3] = test: Growth inhibition of human BT-549 cells incubated for 48 hrs by sulforhodamine B assay; settings: for CC50: read-out: LC50 (the source's name)
Method in brief: (§2)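 NCI Developmental Therapeutics Program NCI60 panel. Compounds that were active in the 10 µM one-dose screen went on to dose–response testing. Growth at each concentration is expressed relative to untreated control (100%). GI50 (concentration giving 50% of maximal inhibition of proliferation) and TGI (concentration giving total growth inhibition) were derived from the curves.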

HOP-92 [4] = test: Growth inhibition of human HOP-92 cells assessed as cell growth at 1 uM incubated for 48 hrs by sulforhodamine B assay relative to control; settings: read-out: Activity
U-251 = test: Growth inhibition of human U-251 cells assessed as cell growth at 1 uM incubated for 48 hrs by sulforhodamine B assay relative to control; settings: read-out: Activity
SR = test: Growth inhibition of human SR cells assessed as cell growth at 0.01 uM incubated for 48 hrs by sulforhodamine B assay relative to control; settings: read-out: Activity
A498 = test: Growth inhibition of human A498 cells assessed as cell growth at 1 uM incubated for 48 hrs by sulforhodamine B assay relative to control; settings: read-out: Activity; method in brief: as §2
SF-539 = test: Growth inhibition of human SF-539 cells assessed as cell growth at 0.01 uM incubated for 48 hrs by sulforhodamine B assay relative to control; settings: read-out: Activity
SW-620 = test: Growth inhibition of human SW-620 cells assessed as cell growth at 1 uM incubated for 48 hrs by sulforhodamine B assay relative to control; settings: read-out: Activity
M14 = test: Growth inhibition of human M14 cells assessed as cell growth at 1 uM incubated for 48 hrs by sulforhodamine B assay relative to control; settings: read-out: Activity
KM12 = test: Growth inhibition of human KM12 cells assessed as cell growth at 0.01 uM incubated for 48 hrs by sulforhodamine B assay relative to control; settings: read-out: Activity
SF-295 = test: Growth inhibition of human SF-295 cells assessed as cell growth at 100 uM incubated for 48 hrs by sulforhodamine B assay relative to control; settings: read-out: Activity
SNB-19 = test: Growth inhibition of human SNB-19 cells assessed as cell growth at 0.01 uM incubated for 48 hrs by sulforhodamine B assay relative to control; settings: read-out: Activity
BT-549 [5] = test: Growth inhibition of human BT-549 cells assessed as cell growth at 0.01 uM incubated for 48 hrs by sulforhodamine B assay relative to control; settings: read-out: Activity
T47D = test: Growth inhibition of human T47D cells incubated for 48 hrs by sulforhodamine B assay; settings: for CC50: read-out: LC50 (the source's name); method in brief: as §1
HOP-92 [6] = test: Growth inhibition of human HOP-92 cells assessed as cell growth at 0.01 uM incubated for 48 hrs by sulforhodamine B assay relative to control; settings: read-out: Activity
OVCAR-5 = test: Growth inhibition of human OVCAR-5 cells assessed as cell growth at 1 uM incubated for 48 hrs by sulforhodamine B assay relative to control; settings: read-out: Activity
BT-549 [7] = test: Growth inhibition of human BT-549 cells assessed as cell growth at 0.1 uM incubated for 48 hrs by sulforhodamine B assay relative to control; settings: read-out: Activity
NCI/ADR-RES = test: Growth inhibition of human NCI/ADR-RES cells incubated for 48 hrs by sulforhodamine B assay; settings: for CC50: read-out: LC50 (the source's name)
Method in brief: (§3)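 NCI60 panel at the NCI Developmental Therapeutics Program. Only compounds active in the 10 µM screen went to dose-response testing. GI50, the concentration giving 50% of maximal inhibition of proliferation, and TGI, the concentration giving total growth inhibition, were derived from the dose-response curves.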

A549 = test: Growth inhibition of human A549/ATCC cells incubated for 48 hrs by sulforhodamine B assay; settings: for CC50: read-out: LC50 (the source's name); method in brief: as §2
OVCAR-4 [8] = test: Growth inhibition of human OVCAR-4 cells assessed as cell growth at 0.01 uM incubated for 48 hrs by sulforhodamine B assay relative to control; settings: read-out: Activity
Malme-3M = test: Growth inhibition of human Malme-3M cells assessed as cell growth at 100 uM incubated for 48 hrs by sulforhodamine B assay relative to control; settings: read-out: Activity
MCF7 = test: Growth inhibition of human MCF7 cells assessed as cell growth at 100 uM incubated for 48 hrs by sulforhodamine B assay relative to control; settings: read-out: Activity
OVCAR-4 [9] = test: Growth inhibition of human OVCAR-4 cells incubated for 48 hrs by sulforhodamine B assay; settings: for CC50: read-out: LC50 (the source's name); method in brief: as §1
HCC 2998 = test: Growth inhibition of human HCC 2998 cells incubated for 48 hrs by sulforhodamine B assay; settings: for CC50: read-out: LC50 (the source's name)
RPMI-8226 = test: Growth inhibition of human RPMI-8226 cells assessed as cell growth at 1 uM incubated for 48 hrs by sulforhodamine B assay relative to control; settings: read-out: Activity
HT-29 [10] = test: Growth inhibition of human HT-29 cells assessed as cell growth at 0.1 uM incubated for 48 hrs by sulforhodamine B assay relative to control; settings: read-out: Activity
NCI-H23 [11] = test: Growth inhibition of human NCI-H23 cells incubated for 48 hrs by sulforhodamine B assay; method in brief: as §3
CAKI-1 = test: Growth inhibition of human CAKI-1 cells assessed as cell growth at 1 uM incubated for 48 hrs by sulforhodamine B assay relative to control; settings: read-out: Activity; method in brief: as §2
HT-29 [12] = test: Growth inhibition of human HT-29 cells assessed as cell growth at 1 uM incubated for 48 hrs by sulforhodamine B assay relative to control; settings: read-out: Activity
CCRF-CEM = test: Growth inhibition of human CCRF-CEM cells assessed as cell growth at 0.01 uM incubated for 48 hrs by sulforhodamine B assay relative to control; settings: read-out: Activity; method in brief: as §2
NCI-H226 = test: Growth inhibition of human NCI-H226 cells assessed as cell growth at 100 uM incubated for 48 hrs by sulforhodamine B assay relative to control; settings: read-out: Activity
786-0 = test: Growth inhibition of human 786-0 cells assessed as cell growth at 100 uM incubated for 48 hrs by sulforhodamine B assay relative to control; settings: read-out: Activity

Cc1cc(C)c(NC(=O)c2sc3nc4c(cc3c2N)CN(Cc2ccccc2)CC4)c(C)c1
growth at 1 µM (IGROV-1): 85% | GI50 (TK-10): 5.06 µM | TGI (TK-10): > 100 µM | CC50 (TK-10): > 100 µM | growth at 0.1 µM (NCI-H23 [1]): 103% | growth at 0.01 µM (NCI-H23 [2]): 102% | GI50 (BT-549 [3]): 4.05 µM | TGI (BT-549 [3]): 57.6 µM | CC50 (BT-549 [3]): > 100 µM | growth at 1 µM (HOP-92 [4]): 49% | growth at 1 µM (U-251): 92% | growth at 0.01 µM (SR): 100% | growth at 1 µM (A498): 58% | growth at 0.01 µM (SF-539): 91% | growth at 1 µM (SW-620): 76% | growth at 1 µM (M14): 78% | growth at 0.01 µM (KM12): 98% | growth at 100 µM (SF-295): -2% | growth at 0.01 µM (SNB-19): 98% | growth at 0.01 µM (BT-549 [5]): 87% | GI50 (T47D): 2620 nM | TGI (T47D): > 100 µM | CC50 (T47D): > 100 µM | growth at 0.01 µM (HOP-92 [6]): 85% | growth at 1 µM (OVCAR-5): 97% | growth at 0.1 µM (BT-549 [7]): 91% | GI50 (NCI/ADR-RES): 1640 nM | TGI (NCI/ADR-RES): 6.24 µM | CC50 (NCI/ADR-RES): > 100 µM | GI50 (A549): 4.11 µM | TGI (A549): > 100 µM | CC50 (A549): > 100 µM | growth at 0.01 µM (OVCAR-4 [8]): 93% | growth at 100 µM (Malme-3M): -17% | growth at 100 µM (MCF7): -8% | GI50 (OVCAR-4 [9]): 6.72 µM | TGI (OVCAR-4 [9]): > 100 µM | CC50 (OVCAR-4 [9]): > 100 µM | GI50 (HCC 2998): 5.33 µM | TGI (HCC 2998): 38.4 µM | CC50 (HCC 2998): > 100 µM | growth at 1 µM (RPMI-8226): 87% | growth at 0.1 µM (HT-29 [10]): 100% | GI50 (NCI-H23 [11]): 4.51 µM | LC50 (50% lethal concentration) (NCI-H23 [11]): > 100 µM | TGI (NCI-H23 [11]): > 100 µM | growth at 1 µM (CAKI-1): 76% | growth at 1 µM (HT-29 [12]): 90% | growth at 0.01 µM (CCRF-CEM): 100% | growth at 100 µM (NCI-H226): 20%

CN1CCc2nc3sc(C(N)=O)c(N)c3c(-c3cccs3)c2C1
growth at 1 µM (IGROV-1): 129% | GI50 (TK-10): 3.32 µM | TGI (TK-10): 13.1 µM | CC50 (TK-10): > 100 µM | growth at 0.1 µM (NCI-H23 [1]): 95% | growth at 0.01 µM (NCI-H23 [2]): 97% | GI50 (BT-549 [3]): 3.26 µM | TGI (BT-549 [3]): 35.5 µM | CC50 (BT-549 [3]): > 100 µM | growth at 1 µM (HOP-92 [4]): 104% | growth at 1 µM (U-251): 90% | growth at 100 µM (786-0): 15% | growth at 0.01 µM (SR): 97% | growth at 1 µM (A498): 96% | growth at 0.01 µM (SF-539): 102% | growth at 1 µM (SW-620): 116% | growth at 1 µM (M14): 115% | growth at 0.01 µM (KM12): 103% | growth at 100 µM (SF-295): 4% | growth at 0.01 µM (SNB-19): 103% | growth at 0.01 µM (BT-549 [5]): 114% | GI50 (T47D): 2810 nM | TGI (T47D): > 100 µM | CC50 (T47D): > 100 µM | growth at 0.01 µM (HOP-92 [6]): 127% | growth at 0.1 µM (BT-549 [7]): 114% | GI50 (NCI/ADR-RES): 3690 nM | TGI (NCI/ADR-RES): 98.8 µM | CC50 (NCI/ADR-RES): > 100 µM | GI50 (A549): 3.37 µM | TGI (A549): > 100 µM | CC50 (A549): > 100 µM | growth at 0.01 µM (OVCAR-4 [8]): 110% | growth at 100 µM (Malme-3M): -11% | growth at 100 µM (MCF7): 11% | GI50 (OVCAR-4 [9]): 7.38 µM | TGI (OVCAR-4 [9]): > 100 µM | CC50 (OVCAR-4 [9]): > 100 µM | GI50 (HCC 2998): 3.54 µM | TGI (HCC 2998): 20.9 µM | CC50 (HCC 2998): > 100 µM | growth at 1 µM (RPMI-8226): 119% | growth at 0.1 µM (HT-29 [10]): 104% | GI50 (NCI-H23 [11]): 2.87 µM | LC50 (50% lethal concentration) (NCI-H23 [11]): > 100 µM | TGI (NCI-H23 [11]): 12.6 µM | growth at 1 µM (CAKI-1): 82% | growth at 1 µM (HT-29 [12]): 91% | growth at 0.01 µM (CCRF-CEM): 103% | growth at 100 µM (NCI-H226): 14%
